Consider 34 molecules from ChEMBL document CHEMBL1124979, “4-Heterocyclyloxy-2H-1-benzopyran potassium channel activators” (1990).

The subject of assay [1] is Rattus norvegicus. The experiment in a line: Antihypertensive activity measured by maximum fall in the mean blood pressure after an oral administration of 1 mg/kg in spontaneously hypertensive rats; NS= Did not lower the blood pressure significantly. The format is functional, organism-based. On the set-up: dose 1 mg/kg. The method in brief:
(§1)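 Conscious, unrestrained male spontaneously hypertensive rats (Okamoto strain, 280-330 g, blood pressure >180 mmHg), N ≥ 3, given a single 1 mg/kg oral screening dose. Mean arterial pressure was recorded directly via an aortic catheter from 1 h before to 3.5 h after dosing. The value is the mean of the maximum individual falls over 3.5 h; a fall under 18 mmHg counted as not significant.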

The subject of assay [2] is Rattus norvegicus. Description: Antihypertensive activity measured by maximum fall in the mean blood pressure after an oral administration of 1 mg/kg in spontaneously hypertensive rats. The format is functional. The method in brief: as §1
The species named for assay [3] is Rattus norvegicus. Description: Dose required to reduce mean blood pressure by 30 mmHg in spontaneously hypertensive rats. The format is functional. The method in brief:
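Conscious male Okamoto SHR (280-330 g, baseline pressure >180 mmHg) fitted with an aortic catheter for continuous direct recording of mean arterial pressure over 3.5 h. Compounds active at the 1 mg/kg oral screen were given orally at 2-4 additional doses. Mean maximal falls were regressed linearly against log dose to derive ED30, the dose in […] lowering pressure by 30 mmHg.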

The mark [4] stands for this setting: Rattus norvegicus, Blood, read-out: ED30.

The structures appear in SMILES notation.

For the molecule `CC1(C)Oc2ccc(Br)cc2C(Oc2ccc(=O)[nH]n2)C1O` (stereo unspecified), in the assay with Rattus norvegicus [1], the BP result was “Not significant”.

In the assay on Rattus norvegicus [2], `CC1(C)C=C(n2ccc(O)cc2=O)c2cc(C#N)ccc2O1` yielded a BP of 19 mmHg. As for `CC1(C)Oc2ccc(C#N)cc2[C@@H](Oc2cccnc2O)[C@@H]1O`, in the assay on Rattus norvegicus [1], the BP entry is “Not significant”. In turn, `CC1(C)Oc2ccc(C#N)cc2[C@@H](n2ccc(O)cc2=O)[C@@H]1O` yielded a BP with Rattus norvegicus [2] of 28 mmHg.

With `CC1(C)Oc2ccc(C#N)cc2[C@@H](n2[nH]c(=O)ccc2=O)[C@@H]1O`, the BP result in the assay on Rattus norvegicus [1] was “Not significant”.

Take `CC1(C)Oc2ccc(C#N)cc2[C@@H](Oc2cccnc2N)[C@@H]1O`: the BP entry with Rattus norvegicus [1] is “Not significant”. Turning to `Cn1nc(O[C@@H]2c3cc(C#N)ccc3OC(C)(C)[C@H]2O)ccc1=O` (stereo in doubt; 14a), in the assay with Rattus norvegicus [2] (1 mg/kg), the BP turned out to be 124 mmHg. Also, the ED30 in the assay filed under Rattus norvegicus [3] (setting [4]) was determined as 0.018 mg/kg. In the case of `CC1(C)Oc2ccc(C#N)cc2[C@@H](Oc2ccc(S)nn2)[C@@H]1O`, the BP result in the assay on Rattus norvegicus [1] is “Not significant”. The same measure, in the same setting: next, `CC1(C)Oc2ccc(C(=N)S)cc2[C@@H](Oc2ccnc(O)c2)[C@@H]1O`: “Not significant”.

For the molecule `CC1(C)Oc2ccc(C#N)cc2C(N2CCCC2=O)C1O` (stereo unspecified) [CROMAKALIM], the BP in the assay on Rattus norvegicus [2] came out at 78 mmHg. Moreover, the ED30 in the assay filed under Rattus norvegicus [3] (setting [4]) worked out at 0.11 mg/kg.

As to `CC1(C)C=C(Oc2ccc(=O)[nH]n2)c2cc(C#N)ccc2O1`, the BP entry with Rattus norvegicus [1] is “Not significant”. Turning to `CC1(C)Oc2ccc([N+](=O)[O-])cc2[C@@H](Oc2ccnc(O)c2)[C@@H]1O`, the BP in the assay with Rattus norvegicus [2] is 117 mmHg. The ED30 in the assay listed under Rattus norvegicus [3] (setting [4]) is 0.013 mg/kg. As for `Cn1nc(OC2=CC(C)(C)Oc3ccc(C#N)cc32)ccc1=O`, in the assay on Rattus norvegicus [1], the BP result was “Not significant”. On the same count and under the same terms, next, `CC1(C)Oc2ccc(C#N)cc2C(n2ccc(N)nc2=O)[C@@H]1O` (stereo partly specified): “Not significant”; `CC1(C)Oc2ccc(C#N)cc2[C@@H](Oc2cc(O)ncn2)[C@@H]1O`: “Not significant”. In the assay with Rattus norvegicus [2], `CCn1nc(O[C@@H]2c3cc(C#N)ccc3OC(C)(C)[C@H]2O)ccc1=O` came in with a BP of 127 mmHg. Further, the ED30 in the assay listed under Rattus norvegicus [3] (setting [4]) came out at 0.02 mg/kg. For `CC1(C)Oc2ccc(C#N)cc2[C@@H](Oc2ccnc(O)c2)[C@@H]1O` the same measures were 104 mmHg and 0.006 mg/kg. For `COC(=O)c1ccc2c(c1)C(Oc1ccc(=O)[nH]n1)C(O)C(C)(C)O2` (stereo unspecified), the BP in the assay on Rattus norvegicus [2] is on record as 18 mmHg.

`CC1(C)Oc2ccc(C#N)cc2C(n2nc(N)ccc2=O)[C@@H]1O` (stereo partly specified) had a BP in the assay with Rattus norvegicus [2] of 39 mmHg. For the molecule `Cn1nc(O[C@@H]2c3cc(C#N)ccc3OC(C)(C)[C@H]2O)ccc1=O` (stereo in doubt; 22a), the BP in the assay on Rattus norvegicus [2] (1 mg/kg) is recorded as 151 mmHg. The molecule also came in with an ED30 in the assay listed under Rattus norvegicus [3] of 0.013 mg/kg. `CC1(C)Oc2ccc(C#N)cc2C(n2ccc(N)cc2=O)[C@@H]1O` (stereo partly specified): the BP result in the assay with Rattus norvegicus [1] is “Not significant”. `Cn1nc(O[C@H]2c3cc(C#N)ccc3OC(C)(C)[C@@H]2O)ccc1=O` came in with a BP in the assay with Rattus norvegicus [2] of 19 mmHg. With `CC1(C)C=C(Oc2ccc(S)nn2)c2cc(C#N)ccc2O1`, the BP entry with Rattus norvegicus [1] is “Not significant”. Still for that read-out and setting: next, `CC1(C)Oc2ccc(C(N)=S)cc2C(Oc2ccc(=O)[nH]n2)C1O` (stereo unspecified): “Not significant”. The molecule `CC1(C)Oc2ccc(C#N)cc2[C@@H](Oc2ccc(O)nc2)[C@@H]1O` displayed a BP in the assay with Rattus norvegicus [2] of 23 mmHg. In the assay on Rattus norvegicus [2], `CC(=O)Oc1ccn(C2=CC(C)(C)Oc3ccc(C#N)cc32)c(=O)c1` displayed a BP of 28 mmHg. As to `CC1(C)Oc2ccc(C#N)cc2[C@H](Oc2ccc(=O)[nH]n2)[C@H]1O`, in the assay with Rattus norvegicus [1], the BP result was “Not significant”. Consider `CC1(C)Oc2ccc(C#N)cc2C(Oc2ccc(=O)[nH]n2)C1O` (stereo unspecified), for which the BP with Rattus norvegicus [2] is 129 mmHg. The ED30 in the assay filed under Rattus norvegicus [3] (setting [4]) is 0.014 mg/kg. With `COC(=O)c1ccc2c(c1)[C@@H](Oc1ccnc(O)c1)[C@H](O)C(C)(C)O2`, the BP result with Rattus norvegicus [1] was “Not significant”.

As to `CC1(C)Oc2ccc([N+](=O)[O-])cc2C(Oc2ccc(=O)[nH]n2)C1O` (stereo unspecified), in the assay on Rattus norvegicus [2], the BP was 78 mmHg. On the same count and under the same terms, next, `CC(=O)OC1C(Oc2ccc(=O)[nH]n2)c2cc(C#N)ccc2OC1(C)C` (stereo unspecified): 97 mmHg; `CC(C)n1nc(O[C@@H]2c3cc(C#N)ccc3OC(C)(C)[C@H]2O)ccc1=O`: 32 mmHg; `Cn1ccc(O[C@@H]2c3cc(C#N)ccc3OC(C)(C)[C@H]2O)cc1=O`: 83 mmHg. As for `CC1(C)C=C(Oc2ccnc(O)c2)c2cc(C#N)ccc2O1`, in the assay on Rattus norvegicus [1], the BP result was “Not significant”.
